From ChEMBL document CHEMBL5724801, “EUbOPEN Chemogenomics Library - Multiplex” (2024)
Values joined by “and” are separate entries in the source; they are usually repeats but may differ in a detail not shown here. Identical values can stand only once.

Tested on: HEK-293T
Assay: Multiplex assay against HEK293T
Format: toxicity, cell-based
Conditions: human
Method in brief: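 Phenotypes for tubulin, mitochondrial mass and membrane permeability are expressed as per cents of healthy-nucleus cells. Cells were stained live at seeding with Hoechst33342, BioTracker Green Microtubule Cytoskeleton Dye, MitoTracker Red and Annexin V Alexa Fluor 680, then imaged after compound addition on a CQ1 microscope at 37°C and 5% CO2. Machine-learning gating in CellPathfinder separated Hoechst high-intensity objects from normal cells, divided normal cells by nuclear state (healthy, pyknosed, fragmented) and divided pyknosed cells into mitotic or apoptotic.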

[1] = 12 h, 1 µM, compound concentration 1 uM
[2] = 12 h, 10 µM, compound concentration 10 uM
[3] = 24 h, 1 µM, compound concentration 1 uM
[4] = 24 h, 10 µM, compound concentration 10 uM
[5] = 48 h, 1 µM, compound concentration 1 uM
[6] = 48 h, 10 µM, compound concentration 10 uM

O=C(Nc1cc(C(F)(F)F)cc(C(F)(F)F)c1)c1cc(Cl)ccc1O [IMD-0354]
Population Apoptotic (%) [1]: 4.35% and 3.39%
Population Fragmented Nuclei (%) [1]: 2.35% and 2.03%
Population Healthy Nuclei (%) [1]: 43.53% and 18.24%
Population Hoechst High Intensity Objects (%) [1]: 0.58% and 0%
Population Membrane Permeable-Phenotype (%) [1]: 0.68% and 0%
Population Mitotic Cells (%) [1]: 95.65% and 96.61%
Population Normal (%) [1]: 99.42% and 100%
Population Pyknosed Nuclei (%) [1]: 54.12% and 79.73%
Total Cell Count [1]: 342 and 148
Population Apoptotic (%) [2]: 8.89% and 5.65%
Population Fragmented Nuclei (%) [2]: 4.05% and 10.2%
Population Healthy Nuclei (%) [2]: 14.86% and 5.44%
Population Hoechst High Intensity Objects (%) [2]: 1.33% and 0%
Population Membrane Permeable-Phenotype (%) [2]: 0% and 12.5%
Population Mitotic Cells (%) [2]: 91.11% and 94.35%
Population Normal (%) [2]: 98.67% and 100%
Population Pyknosed Nuclei (%) [2]: 81.08% and 84.35%
Population Tubulin-Different-Phenotype (%) [2]: 0%
Total Cell Count [2]: 225 and 147
Population Apoptotic (%) [3]: 6.35% and 10.83%
Population Fragmented Nuclei (%) [3]: 1.67% and 0%
Population Healthy Nuclei (%) [3]: 68.26% and 25.47%
Population Hoechst High Intensity Objects (%) [3]: 0.48% and 0%
Population Membrane Permeable-Phenotype (%) [3]: 2.8% and 4.88%
Population Mitochondria Different-Phenotype (%) [3]: 4.9% and 4.88%
Population Mitotic Cells (%) [3]: 93.65% and 89.17%
Population Normal (%) [3]: 99.52% and 100%
Population Pyknosed Nuclei (%) [3]: 30.07% and 74.53%
Population Tubulin-Different-Phenotype (%) [3]: 6.99% and 2.44%
Total Cell Count [3]: 421 and 161
Population Apoptotic (%) [4]: 5.52% and 6.29%
Population Fragmented Nuclei (%) [4]: 3.57% and 12.35%
Population Hoechst High Intensity Objects (%) [4]: 0.88% and 0%
Population Membrane Permeable-Phenotype (%) [4]: 5.71% and 0%
Population Mitochondria Different-Phenotype (%) [4]: 5.71% and 0%
Population Mitotic Cells (%) [4]: 94.48% and 93.71%
Population Normal (%) [4]: 99.12% and 100%
Population Pyknosed Nuclei (%) [4]: 80.8% and 84.12%
Population Tubulin-Different-Phenotype (%) [4]: 5.71% and 16.67%
Total Cell Count [4]: 226 and 170
Population Apoptotic (%) [5]: 6.21% and 4.35%
Population Fragmented Nuclei (%) [5]: 1.53% and 0.99%
Population Healthy Nuclei (%) [5]: 78.27% and 53.69%
Population Hoechst High Intensity Objects (%) [5]: 0%
Population Membrane Permeable-Phenotype (%) [5]: 16.37% and 6.42%
Population Mitochondria Different-Phenotype (%) [5]: 2.49% and 3.67%
Population Mitotic Cells (%) [5]: 93.79% and 95.65%
Population Normal (%) [5]: 100%
Population Pyknosed Nuclei (%) [5]: 20.19% and 45.32%
Population Apoptotic (%) [6]: 5.97% and 5.04%
Population Fragmented Nuclei (%) [6]: 3.97% and 7.69%
Population Healthy Nuclei (%) [6]: 16.27% and 10.06%
Population Hoechst High Intensity Objects (%) [6]: 0.79% and 0%
Population Membrane Permeable-Phenotype (%) [6]: 12.2% and 5.88%
Population Mitochondria Different-Phenotype (%) [6]: 21.95% and 11.76%
Population Mitotic Cells (%) [6]: 94.03% and 94.96%
Population Normal (%) [6]: 99.21% and 100%
Population Pyknosed Nuclei (%) [6]: 79.76% and 82.25%
Total Cell Count [6]: 254 and 169

O=C1COc2nccc(-c3ccccc3F)c2CN1Cc1cc(C(F)(F)F)cc(C(F)(F)F)c1
Population Apoptotic (%) [1]: 31% and 51%
Population Fragmented Nuclei (%) [1]: 8% and 4%
Population Healthy Nuclei (%) [1]: 80% and 83%
Population Hoechst High Intensity Objects (%) [1]: 5% and 10%
Population Membrane Permeable-Phenotype (%) [1]: 0%
Population Mitochondria Different-Phenotype (%) [1]: 41% and 67%
Population Mitotic Cells (%) [1]: 68% and 48%
Population Normal (%) [1]: 94% and 89%
Population Pyknosed Nuclei (%) [1]: 10% and 11%
Population Tubulin-Different-Phenotype (%) [1]: 27% and 20%
Total Cell Count [1]: 397 and 333
Population Apoptotic (%) [2]: 38% and 57%
Population Fragmented Nuclei (%) [2]: 10% and 8%
Population Healthy Nuclei (%) [2]: 76% and 79%
Population Hoechst High Intensity Objects (%) [2]: 9% and 5%
Population Membrane Permeable-Phenotype (%) [2]: 0%
Population Mitochondria Different-Phenotype (%) [2]: 67% and 76%
Population Mitotic Cells (%) [2]: 61% and 42%
Population Normal (%) [2]: 90% and 94%
Population Pyknosed Nuclei (%) [2]: 13% and 12%
Population Tubulin-Different-Phenotype (%) [2]: 68% and 39%
Total Cell Count [2]: 475 and 382
Population Apoptotic (%) [3]: 21% and 59%
Population Fragmented Nuclei (%) [3]: 8% and 5%
Population Healthy Nuclei (%) [3]: 84% and 87%
Population Hoechst High Intensity Objects (%) [3]: 3% and 8%
Population Membrane Permeable-Phenotype (%) [3]: 0%
Population Mitochondria Different-Phenotype (%) [3]: 32% and 39%
Population Mitotic Cells (%) [3]: 78% and 40%
Population Normal (%) [3]: 96% and 91%
Population Pyknosed Nuclei (%) [3]: 7% and 6%
Population Tubulin-Different-Phenotype (%) [3]: 23% and 12%
Total Cell Count [3]: 517 and 428
Population Apoptotic (%) [4]: 52% and 36%
Population Fragmented Nuclei (%) [4]: 10% and 7%
Population Healthy Nuclei (%) [4]: 76% and 79%
Population Hoechst High Intensity Objects (%) [4]: 5%
Population Membrane Permeable-Phenotype (%) [4]: 0%
Population Mitochondria Different-Phenotype (%) [4]: 71% and 72%
Population Mitotic Cells (%) [4]: 47% and 63%
Population Normal (%) [4]: 94%
Population Pyknosed Nuclei (%) [4]: 13% and 12%
Population Tubulin-Different-Phenotype (%) [4]: 68% and 44%
Total Cell Count [4]: 520 and 492
Population Apoptotic (%) [5]: 27% and 38%
Population Fragmented Nuclei (%) [5]: 13% and 9%
Population Healthy Nuclei (%) [5]: 80% and 81%
Population Hoechst High Intensity Objects (%) [5]: 2% and 4%
Population Membrane Permeable-Phenotype (%) [5]: 0%
Population Mitochondria Different-Phenotype (%) [5]: 29% and 23%
Population Mitotic Cells (%) [5]: 72% and 61%
Population Normal (%) [5]: 97% and 95%
Population Pyknosed Nuclei (%) [5]: 6% and 8%
Population Tubulin-Different-Phenotype (%) [5]: 14% and 12%
Total Cell Count [5]: 743 and 574
Population Apoptotic (%) [6]: 44% and 56%
Population Fragmented Nuclei (%) [6]: 13% and 11%
Population Healthy Nuclei (%) [6]: 75% and 80%
Population Hoechst High Intensity Objects (%) [6]: 3% and 2%
Population Membrane Permeable-Phenotype (%) [6]: 0%
Population Mitochondria Different-Phenotype (%) [6]: 63% and 51%
Population Mitotic Cells (%) [6]: 55% and 43%
Population Normal (%) [6]: 96% and 97%
Population Pyknosed Nuclei (%) [6]: 11% and 7%
Population Tubulin-Different-Phenotype (%) [6]: 46% and 25%
Total Cell Count [6]: 713 and 669

CCC(=O)OCC(=O)[C@@]1(OC(=O)CC)[C@@H](C)C[C@H]2[C@@H]3CCC4=CC(=O)C=C[C@]4(C)[C@@]3(Cl)[C@@H](O)C[C@@]21C [BECLOMETHASONE DIPROPIONATE]
Population Apoptotic (%) [1]: 43% and 47%
Population Fragmented Nuclei (%) [1]: 8% and 5%
Population Healthy Nuclei (%) [1]: 75% and 74%
Population Hoechst High Intensity Objects (%) [1]: 7% and 4%
Population Membrane Permeable-Phenotype (%) [1]: 0%
Population Mitochondria Different-Phenotype (%) [1]: 60% and 75%
Population Mitotic Cells (%) [1]: 56% and 52%
Population Normal (%) [1]: 92% and 95%
Population Pyknosed Nuclei (%) [1]: 15% and 19%
Population Tubulin-Different-Phenotype (%) [1]: 48% and 42%
Total Cell Count [1]: 388 and 356
Population Apoptotic (%) [2]: 60% and 68%
Population Fragmented Nuclei (%) [2]: 8% and 6%
Population Healthy Nuclei (%) [2]: 66%
Population Hoechst High Intensity Objects (%) [2]: 14% and 16%
Population Membrane Permeable-Phenotype (%) [2]: 0%
Population Mitochondria Different-Phenotype (%) [2]: 87% and 93%
Population Mitotic Cells (%) [2]: 39% and 31%
Population Normal (%) [2]: 85% and 83%
Population Pyknosed Nuclei (%) [2]: 25% and 27%
Population Tubulin-Different-Phenotype (%) [2]: 65% and 35%
Total Cell Count [2]: 236 and 252
Population Apoptotic (%) [3]: 32% and 43%
Population Fragmented Nuclei (%) [3]: 7%
Population Healthy Nuclei (%) [3]: 81%
Population Hoechst High Intensity Objects (%) [3]: 4% and 5%
Population Membrane Permeable-Phenotype (%) [3]: 0%
Population Mitochondria Different-Phenotype (%) [3]: 40% and 52%
Population Mitotic Cells (%) [3]: 67% and 56%
Population Normal (%) [3]: 95% and 94%
Population Pyknosed Nuclei (%) [3]: 11%
Population Tubulin-Different-Phenotype (%) [3]: 31% and 18%
Total Cell Count [3]: 507 and 446
Population Apoptotic (%) [4]: 56% and 62%
Population Fragmented Nuclei (%) [4]: 13% and 5%
Population Healthy Nuclei (%) [4]: 65% and 71%
Population Hoechst High Intensity Objects (%) [4]: 11% and 9%
Population Membrane Permeable-Phenotype (%) [4]: 0%
Population Mitochondria Different-Phenotype (%) [4]: 89% and 97%
Population Mitotic Cells (%) [4]: 44% and 37%
Population Normal (%) [4]: 88% and 90%
Population Pyknosed Nuclei (%) [4]: 21% and 23%
Population Tubulin-Different-Phenotype (%) [4]: 73% and 43%
Total Cell Count [4]: 270 and 243
Population Apoptotic (%) [5]: 30% and 31%
Population Fragmented Nuclei (%) [5]: 11% and 12%
Population Healthy Nuclei (%) [5]: 78% and 79%
Population Hoechst High Intensity Objects (%) [5]: 4% and 3%
Population Membrane Permeable-Phenotype (%) [5]: 0%
Population Mitochondria Different-Phenotype (%) [5]: 28% and 32%
Population Mitotic Cells (%) [5]: 69% and 68%
Population Normal (%) [5]: 95% and 96%
Population Pyknosed Nuclei (%) [5]: 9% and 8%
Population Tubulin-Different-Phenotype (%) [5]: 18% and 17%
Total Cell Count [5]: 742 and 655
Population Apoptotic (%) [6]: 67% and 65%
Population Fragmented Nuclei (%) [6]: 14% and 12%
Population Healthy Nuclei (%) [6]: 72%
Population Hoechst High Intensity Objects (%) [6]: 5%
Population Membrane Permeable-Phenotype (%) [6]: 0%
Population Mitochondria Different-Phenotype (%) [6]: 72% and 90%
Population Mitotic Cells (%) [6]: 32% and 34%
Population Normal (%) [6]: 94%
Population Pyknosed Nuclei (%) [6]: 13% and 15%
Population Tubulin-Different-Phenotype (%) [6]: 43% and 62%
Total Cell Count [6]: 347 and 283
